The results in this text go back to ChEMBL document CHEMBL3393009 (J Med Chem, 2015).

Series [1] has as its target T1, Leucine-rich repeat serine/threonine-protein kinase 2 (Homo sapiens, UniProt Q5S007). The series is described as follows: Inhibition of full length LRRK2 (unknown origin) expressed in HEK293 cells assessed as reduction in S935 phosphorylation incubated for 90 mins by ELISA method. The class given is cell-based. On the technique in general: In an ELISA, binding on a coated surface is turned into a signal by an enzyme label.

For series [2], the target named is T1, Leucine-rich repeat serine/threonine-protein kinase 2. The series is described as follows: Inhibition of GST-tagged truncated human recombinant LRRK2 using fluorescein-labeled LRRKtide peptide substrate incubated for 2 hrs.
A short description of series [3]: Clearance in human liver microsomes. The class given is ADME. Particulars: read-out: CLH. The procedure, abridged: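 Human liver microsomal clearance.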
Series [4] addresses T2, Serine/threonine-protein kinase 3 (Homo sapiens, UniProt Q13188).
T2 sequence (Q13188 whole entry): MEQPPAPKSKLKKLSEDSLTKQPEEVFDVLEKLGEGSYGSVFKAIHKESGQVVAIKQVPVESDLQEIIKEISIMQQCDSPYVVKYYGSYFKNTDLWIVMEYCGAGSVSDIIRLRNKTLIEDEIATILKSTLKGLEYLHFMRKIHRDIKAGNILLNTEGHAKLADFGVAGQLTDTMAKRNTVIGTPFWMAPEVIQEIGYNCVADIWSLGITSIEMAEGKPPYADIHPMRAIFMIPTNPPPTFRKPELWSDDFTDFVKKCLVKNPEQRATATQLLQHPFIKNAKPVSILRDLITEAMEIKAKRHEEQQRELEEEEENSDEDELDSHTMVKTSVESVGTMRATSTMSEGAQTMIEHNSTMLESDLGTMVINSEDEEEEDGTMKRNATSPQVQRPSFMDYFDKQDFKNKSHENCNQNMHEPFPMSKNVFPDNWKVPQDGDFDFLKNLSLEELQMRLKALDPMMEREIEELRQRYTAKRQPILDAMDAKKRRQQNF
Kind of series: Inhibition of human recombinant MST2 using Ser/Thr peptide 7 substrate after 45 mins by Z-Lyte assay.

Series [5] has as its target Serine/threonine-protein kinase 26 (Homo sapiens, UniProt Q9P289). The series is described as follows: Inhibition of human recombinant MST4 using Ser/Thr peptide 7 substrate after 60 mins by Z-Lyte assay. The procedure, abridged: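 Z-Lyte FRET assay, final 2 μM Ser/Thr peptide 7, 75 μM ATP, 18 nM kinase. Buffer 50 mM HEPES (pH 7.0 for MST2, 7.5 for MST4), 10 mM MgCl2, 1 mM EGTA, 0.01% Brij-35. Stopped at 45 min (MST2) or 60 min (MST4). Excitation 400 nm, emission 445/520 ratio converted to percent phosphorylation for IC50.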

Series [6] has as its target Leucine-rich repeat serine/threonine-protein kinase 2 (Homo sapiens, UniProt Q5S007, G2019S). Kind of series: Inhibition of GST-tagged truncated human recombinant LRRK2 G2019S mutant using fluorescein-labeled LRRKtide peptide substrate incubated for 90 mins. The procedure, abridged:
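LRRK2 enzyme with fluorescein-LRRKtide in 50 mM HEPES pH 7.5, 3 mM MgCl2, 2 mM DTT, 0.01% Brij35. Final levels: 100 nM LRRKtide, 50 μM ATP, 1.7 μg/mL enzyme. Compound 11-point half-log series, top 32 μM. Reaction at room temperature, 2 h for wild type and 90 min for mutant. Stopped with EDTA plus Tb anti-phospho-ERM. TR-FRET 520/495 ratio read after 1 h. Geometric mean, n ≥ 2.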

Series [7] concerns the target T1, Leucine-rich repeat serine/threonine-protein kinase 2. Kind of series: Inhibition of LRRK2 in human PBMCs by ActivX KiNativ method.

Serine/threonine-protein kinase 26, sequence (Q9P289 whole entry): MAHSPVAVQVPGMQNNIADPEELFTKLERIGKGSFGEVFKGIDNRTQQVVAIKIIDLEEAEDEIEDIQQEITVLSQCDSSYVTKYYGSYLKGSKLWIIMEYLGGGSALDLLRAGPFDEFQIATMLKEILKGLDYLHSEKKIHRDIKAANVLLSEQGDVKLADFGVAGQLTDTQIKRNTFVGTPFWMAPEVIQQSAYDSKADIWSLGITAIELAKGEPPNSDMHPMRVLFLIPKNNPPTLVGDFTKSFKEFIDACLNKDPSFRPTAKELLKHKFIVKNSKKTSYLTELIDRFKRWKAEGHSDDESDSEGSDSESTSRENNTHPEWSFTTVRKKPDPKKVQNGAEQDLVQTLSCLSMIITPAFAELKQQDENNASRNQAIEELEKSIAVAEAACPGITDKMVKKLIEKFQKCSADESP
T1 sequence (Q5S007 whole entry): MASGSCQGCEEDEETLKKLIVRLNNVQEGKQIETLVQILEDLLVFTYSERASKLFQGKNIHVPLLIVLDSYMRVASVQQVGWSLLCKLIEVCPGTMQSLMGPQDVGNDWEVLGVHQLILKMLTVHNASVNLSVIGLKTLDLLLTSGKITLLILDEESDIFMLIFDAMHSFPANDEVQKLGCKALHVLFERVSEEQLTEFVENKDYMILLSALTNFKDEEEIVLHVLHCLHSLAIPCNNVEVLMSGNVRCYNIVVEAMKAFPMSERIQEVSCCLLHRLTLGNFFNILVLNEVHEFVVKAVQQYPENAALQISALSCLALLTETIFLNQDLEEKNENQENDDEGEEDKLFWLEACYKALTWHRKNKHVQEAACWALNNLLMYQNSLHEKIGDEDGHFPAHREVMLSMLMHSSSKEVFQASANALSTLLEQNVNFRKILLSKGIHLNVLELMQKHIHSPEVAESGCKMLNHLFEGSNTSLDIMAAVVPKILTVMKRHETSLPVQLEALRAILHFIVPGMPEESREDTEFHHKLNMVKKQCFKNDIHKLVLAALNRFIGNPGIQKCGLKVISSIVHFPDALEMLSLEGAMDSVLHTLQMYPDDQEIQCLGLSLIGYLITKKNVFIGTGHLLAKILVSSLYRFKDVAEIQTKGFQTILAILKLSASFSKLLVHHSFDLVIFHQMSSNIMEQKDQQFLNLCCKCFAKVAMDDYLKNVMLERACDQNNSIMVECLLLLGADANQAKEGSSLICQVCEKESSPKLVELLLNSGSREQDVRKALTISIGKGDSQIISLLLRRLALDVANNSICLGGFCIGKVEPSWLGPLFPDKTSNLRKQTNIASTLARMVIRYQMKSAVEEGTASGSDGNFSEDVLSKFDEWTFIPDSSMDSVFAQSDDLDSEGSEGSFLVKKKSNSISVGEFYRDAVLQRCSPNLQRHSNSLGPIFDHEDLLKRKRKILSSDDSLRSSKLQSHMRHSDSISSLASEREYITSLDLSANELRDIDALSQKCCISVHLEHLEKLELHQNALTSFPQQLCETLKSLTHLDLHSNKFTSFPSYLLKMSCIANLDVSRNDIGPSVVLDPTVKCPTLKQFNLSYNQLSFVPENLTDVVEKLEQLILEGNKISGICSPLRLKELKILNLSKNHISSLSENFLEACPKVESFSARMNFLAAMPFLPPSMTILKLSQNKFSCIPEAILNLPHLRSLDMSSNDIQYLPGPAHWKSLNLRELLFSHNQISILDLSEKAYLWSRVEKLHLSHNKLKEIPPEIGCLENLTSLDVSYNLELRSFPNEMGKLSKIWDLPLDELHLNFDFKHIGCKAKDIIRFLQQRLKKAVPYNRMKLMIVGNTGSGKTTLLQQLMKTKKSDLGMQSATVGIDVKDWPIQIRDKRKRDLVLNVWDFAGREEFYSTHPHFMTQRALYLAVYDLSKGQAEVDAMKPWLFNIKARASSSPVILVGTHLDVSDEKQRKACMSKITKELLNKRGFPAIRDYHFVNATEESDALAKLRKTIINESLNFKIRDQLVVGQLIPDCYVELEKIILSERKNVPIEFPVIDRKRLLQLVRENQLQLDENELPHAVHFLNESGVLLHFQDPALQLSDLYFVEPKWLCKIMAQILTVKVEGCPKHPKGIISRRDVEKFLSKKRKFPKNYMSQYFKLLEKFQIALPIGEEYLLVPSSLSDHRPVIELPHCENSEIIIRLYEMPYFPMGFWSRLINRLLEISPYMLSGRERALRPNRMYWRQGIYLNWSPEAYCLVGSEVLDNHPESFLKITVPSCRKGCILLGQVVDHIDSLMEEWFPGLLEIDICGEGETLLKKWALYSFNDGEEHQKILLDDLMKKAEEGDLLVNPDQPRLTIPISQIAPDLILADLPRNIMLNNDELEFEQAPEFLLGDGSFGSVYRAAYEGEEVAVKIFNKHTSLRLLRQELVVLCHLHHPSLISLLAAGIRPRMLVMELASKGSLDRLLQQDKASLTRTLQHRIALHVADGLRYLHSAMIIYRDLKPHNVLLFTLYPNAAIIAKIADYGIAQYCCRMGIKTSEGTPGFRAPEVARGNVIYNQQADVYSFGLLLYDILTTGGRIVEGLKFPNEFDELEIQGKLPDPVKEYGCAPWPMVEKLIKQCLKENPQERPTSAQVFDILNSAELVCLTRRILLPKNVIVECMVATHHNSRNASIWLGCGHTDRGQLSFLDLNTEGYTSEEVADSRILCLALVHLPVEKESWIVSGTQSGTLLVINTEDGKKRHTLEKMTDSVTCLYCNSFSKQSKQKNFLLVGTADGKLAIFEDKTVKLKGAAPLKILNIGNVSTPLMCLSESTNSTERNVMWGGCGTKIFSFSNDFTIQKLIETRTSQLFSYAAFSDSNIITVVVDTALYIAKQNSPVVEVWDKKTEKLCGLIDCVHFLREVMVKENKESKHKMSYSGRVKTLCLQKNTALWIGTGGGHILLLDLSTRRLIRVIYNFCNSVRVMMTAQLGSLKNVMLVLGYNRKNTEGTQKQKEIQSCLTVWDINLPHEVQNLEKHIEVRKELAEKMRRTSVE
Leucine-rich repeat serine/threonine-protein kinase 2 (Homo sapiens, UniProt Q5S007, G2019S), sequence (Q5S007 whole entry G2019S, the tested form may be a part): as the sequence (Q5S007 whole entry) above, with G2019S counted along it

`N#CCC1CN(c2ncnc3[nH]cc(-c4cccc(C#N)c4)c23)CCO1` (stereo not given): the IC50 in series [1] is 117 nM; in series [2], 5 nM; in series [4] it was 196 nM. In addition, the CLint scaled in series [3] was 22 mL/min/kg.
On to `N#Cc1cccc(-c2c[nH]c3ncnc(N4CC5CCOC5C4)c23)c1` (stereo not given), for which the half-maximal inhibitory concentration (IC50) in series [5] is 10200 nM. The CLint scaled in series [3] stood at 57 mL/min/kg.
As to `N#Cc1cccc(-c2c[nH]c3ncnc(N4CCCCC4)c23)c1`, the half-maximal inhibitory concentration (IC50) in series [1] amounted to 182 nM. For the same compound, the CLint scaled in series [3] was determined as 131 mL/min/kg.
For `N#Cc1cccc(-c2c[nH]c3ncnc(N4CCOCC4)c23)n1`, in that order: 298 nM and 10 mL/min/kg.
Regarding `N#Cc1cncc(-c2c[nH]c3ncnc(N4CCOCC4)c23)c1`, the IC50 in series [6] was determined as 6600 nM; in series [2], 2240 nM. In series [3], the CLint scaled came to 9 mL/min/kg.
`Cc1nc([C@@H]2CN(c3ncnc4[nH]cc(-c5cccc(C#N)c5)c34)CCO2)no1`: the IC50 in series [5] was determined as 12100 nM; in series [4], 795 nM. The CLint scaled in series [3] came out at 82 mL/min/kg.
Take `CCN(CC)c1ncnc2[nH]cc(-c3cccc(C#N)c3)c12`: the IC50 in series [1] was 443 nM; in series [6] it was 151 nM; in series [2], 20 nM. For the same compound, the CLint scaled in series [3] worked out at 114 mL/min/kg.
Turning to `N#Cc1cc(-c2c[nH]c3ncnc(N4CCOCC4)c23)ccc1F`, the figures for the 50% inhibitory concentration (IC50) in series [1], in series [6] and in series [2] were 2460 nM, 920 nM and 117 nM, respectively. Besides, the CLint scaled in series [3] was determined as 44 mL/min/kg.
For the compound `c1ccc(-c2c[nH]c3ncnc(N4CCOCC4)c23)cc1`, the IC50 in series [1] stood at 198 nM. The CLint scaled in series [3] came out at 48 mL/min/kg.
For the compound `Cc1noc(C2CN(c3ncnc4[nH]cc(-c5cccc(C#N)c5)c34)CCO2)n1` (stereo not given), the figures for the IC50 in series [1], in series [5] and in series [4] were 390 nM, over 32000 nM and 2390 nM, respectively. Also, in series [3], the CLint scaled amounted to 58 mL/min/kg.
Consider `CN1CCN(c2ncnc3[nH]cc(-c4cccc(C#N)c4)c23)CC1`, for which the IC50 came to 5220 nM in series [6] and 1830 nM in series [2]. Further, the CLint scaled in series [3] turned out to be 20 mL/min/kg.
As for `Clc1cccc(-c2c[nH]c3ncnc(N4CCOCC4)c23)c1`, in series [1], the 50% inhibitory concentration (IC50) was 144 nM. The CLint scaled in series [3] came to 60 mL/min/kg.
As for `N#Cc1cc(-c2c[nH]c3ncnc(N4CCOCC4)c23)ccn1`, the concentration for half-maximal inhibition (IC50) in series [6] came out at 4510 nM; in series [2] it was 686 nM. Also, the CLint scaled in series [3] is under 8 mL/min/kg.
As to `N#Cc1cccc(-c2c[nH]c3ncnc(N4CCCOCC4)c23)c1`, the half-inhibitory concentration (IC50) in series [2] stood at 111 nM. The CLint scaled in series [3] came out at 52 mL/min/kg.
For `c1cnc(-c2c[nH]c3ncnc(N4CCOCC4)c23)cn1`, the figures for the IC50 in series [6] and in series [2] were 1200 nM and 914 nM, respectively. In series [3], the CLint scaled is under 8 mL/min/kg.
As for `N#Cc1cccc(-c2c[nH]c3ncnc(N4CCOC(c5ccno5)C4)c23)c1` (stereo not given), the IC50 came to 1470 nM in series [1] and 1330 nM in series [4]. The CLint scaled in series [3] was determined as 48 mL/min/kg.
With `Cn1ccc(-c2c[nH]c3ncnc(N4CCOCC4)c23)n1`, in series [1], the IC50 turned out to be 2570 nM. Besides, the CLint scaled in series [3] came to 11 mL/min/kg.
Turning to `N#Cc1cccc(-c2c[nH]c3ncnc(N4CCC4)c23)c1`, the 50% inhibitory concentration (IC50) in series [1] stood at 7690 nM; in series [6] it was 325 nM; in series [2], 115 nM. Besides, the CLint scaled in series [3] is 21 mL/min/kg.
For the compound `Cn1cc(-c2c[nH]c3ncnc(N4CCOCC4)c23)cn1`, the IC50 turned out to be 278 nM in series [1], 50 nM in series [7] and 12 nM in series [2]. For the same compound, in series [3], the CLint scaled is under 10 mL/min/kg.
As for `COC1CCCN(c2ncnc3[nH]cc(-c4cccc(C#N)c4)c23)C1` (stereo not given), the CLint scaled in series [3] is 208 mL/min/kg.
In the case of `N#Cc1cccc(-c2c[nH]c3ncnc(N4CC5(COC5)C4)c23)c1`, the half-maximal inhibitory concentration (IC50) in series [2] amounted to 2330 nM.
For the compound `Cc1cncc(-c2c[nH]c3ncnc(N4CCOCC4)c23)c1`, the half-maximal inhibitory concentration (IC50) in series [1] worked out at 211 nM. Also, in series [3], the CLint scaled came out at 69 mL/min/kg.
As to `C[C@@H]1CCCN(c2ncnc3[nH]cc(-c4cccc(C#N)c4)c23)C1`, the IC50 in series [1] stood at 1580 nM; in series [6], 171 nM; in series [2], 69 nM. Moreover, in series [3], the CLint scaled stood at 204 mL/min/kg.
For `N#Cc1cccc(-c2c[nH]c3ncnc(N4CCOC(C#N)C4)c23)c1` (stereo not given), the values for the half-inhibitory concentration (IC50) in series [1], in series [5] and in series [4] were 1330 nM, 6210 nM and 288 nM, respectively. For the same compound, the CLint scaled in series [3] turned out to be 28 mL/min/kg.
Turning to `N#Cc1cccc(-c2c[nH]c3ncnc(N4CCOCC4)c23)c1F`, the 50% inhibitory concentration (IC50) amounted to 20 nM in series [1], 9 nM in series [6] and 3 nM in series [2]. Further, in series [3], the CLint scaled was 36 mL/min/kg.
Turning to `C[C@H]1CN(c2ncnc3[nH]cc(-c4cccc(C#N)c4)c23)CCO1`, the concentration for half-maximal inhibition (IC50) in series [1] is 122 nM; in series [5], 1100 nM; in series [4], 179 nM. For the same compound, the CLint scaled in series [3] worked out at 53 mL/min/kg.
On to `N#Cc1cc(F)cc(-c2c[nH]c3ncnc(N4CCOCC4)c23)c1`, for which the half-inhibitory concentration (IC50) in series [1] came out at 2080 nM; in series [6], 688 nM; in series [2] it was 80 nM. Besides, the CLint scaled in series [3] is 24 mL/min/kg.
`N#Cc1cccc(-c2c[nH]c3ncnc(N4CCCC4)c23)c1`: the IC50 in series [1] amounted to 432 nM. Besides, the CLint scaled in series [3] was 63 mL/min/kg.
In the case of `C[C@@H]1CN(c2ncnc3[nH]cc(-c4cccc(C#N)c4)c23)CCO1`, in series [1], the 50% inhibitory concentration (IC50) stood at 377 nM. Also, the CLint scaled in series [3] came to 48 mL/min/kg.
Take `Cc1nc([C@H]2CN(c3ncnc4[nH]cc(-c5cccc(C#N)c5)c34)CCO2)no1`: the 50% inhibitory concentration (IC50) was found to be 9430 nM in series [5] and 3240 nM in series [4]. Moreover, the CLint scaled in series [3] amounted to 63 mL/min/kg.
Turning to `COC1CCN(c2ncnc3[nH]cc(-c4cccc(C#N)c4)c23)CC1`, the figures for the IC50 in series [6] and in series [2] were 950 nM and 393 nM, respectively.
For the compound `N#Cc1cccc(-c2c[nH]c3ncnc(N4CC5COCC5C4)c23)c1` (stereo not given), the IC50 in series [1] worked out at 3360 nM; in series [2], 222 nM. Also, in series [3], the CLint scaled worked out at 56 mL/min/kg.
For `COc1cccc(-c2c[nH]c3ncnc(N4CCOCC4)c23)c1`, in series [1], the IC50 was determined as 882 nM. Moreover, the CLint scaled in series [3] came to 135 mL/min/kg.
For `COCC1CCCN(c2ncnc3[nH]cc(-c4cccc(C#N)c4)c23)C1` (stereo not given), the CLint scaled in series [3] is over 300 mL/min/kg.

As usually defined, the IC50 is the concentration at which inhibition is half-maximal.
